Values after ≈ are worked out from the molar mass of the structure shown. Active and inactive are the calls of the source. No cut-off for these calls is given here.
Experiments:
[1] = test system: Enterococcus faecium; assay: Antibacterial activity against Enterococcus faecium clinical isolates after 18 to 22 hrs by broth microdilution method; assay type: functional
Method in brief: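 Enterococcus faecium grown in BHI. MIC by CLSI broth microdilution, 37 °C for 18–22 h. Lowest concentration with no visible growth taken as MIC, reported as MIC50 across the isolates.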

[2] = test system: Enterococcus faecium; assay: Antibacterial activity against vancomycin-resistant Enterococcus faecium clinical isolates after 18 to 22 hrs by broth microdilution method; assay type: functional
Method in brief: (§1)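 CLSI broth microdilution against panels of enterococcal isolates. E. faecalis grown in TSB, E. faecium in BHI, 37 °C for 18–22 h. MIC is the lowest concentration without visible growth. MIC50 is the value inhibiting 50% of isolates in each group.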

[3] = test system: Enterococcus faecalis; assay: Antibacterial activity against Enterococcus faecalis clinical isolates after 18 to 22 hrs by broth microdilution method; assay type: functional; method in brief: as §1
[4] = test system: Enterococcus faecalis; assay: Antibacterial activity against vancomycin-resistant Enterococcus faecalis clinical isolates after 18 to 22 hrs by broth microdilution method; assay type: functional; method in brief: as §1
[5] = test system: Enterococcus faecium; assay: Bactericidal activity against Vancomycin-resistant Enterococcus faecium clinical isolates after 18 to 22 hrs by broth microdilution method; assay type: functional
Method in brief: (§2)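 MBC follows the broth microdilution MIC. 5 μL aliquots spotted onto TSA (E. faecalis) or BHI agar (E. faecium), incubated 37 °C for 18–22 h. MBC is the concentration giving >99% reduction in bacterial count. MBC50 is the value for 50% of isolates.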

[6] = test system: Enterococcus faecalis; assay: Bactericidal activity against vancomycin-resistant Enterococcus faecalis clinical isolates after 18 to 22 hrs by broth microdilution method; assay type: functional; method in brief: as §2
[7] = test system: Bacillus subtilis; assay: Antibacterial activity against Bacillus subtilis assessed as misshapen cells at 5 times MIC after 2 hrs in presence of methylsulfonyl methane by phase contrast microscopic analysis; assay type: functional
Method in brief: (§3)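 B. subtilis grown in LB at 37 °C to OD600 ~0.2, then treated at 5 × MIC with MSM for osmotic stabilisation. At 2 h, stained with FM 4-64 (1 μg/mL), DAPI (1 μg/mL) and SYTOX Green (1 μg/mL). Imaged by deconvolution fluorescence and phase contrast microscopy.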

[8] = test system: Bacillus subtilis; assay: Antibacterial activity against Bacillus subtilis assessed as bending of cells at 5 times MIC after 2 hrs in presence of methylsulfonyl methane by phase contrast microscopic analysis; assay type: functional; method in brief: as §3
[9] = test system: Bacillus subtilis; assay: Antibacterial activity against Bacillus subtilis assessed as pool of membranes at 5 times MIC after 2 hrs in presence of methylsulfonyl methane by phase contrast microscopic analysis; assay type: functional; method in brief: as §3
[10] = test system: Enterococcus faecalis; assay: Inhibition of UPPP-mediated peptidoglycan biosynthesis in Enterococcus faecalis NR-31975 assessed as accumulation of UDP-N-acetylmuramyl-pentapeptide at 10 times MIC after 30 mins by HPLC-MS analysis
Method in brief: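 Pellets boiled 30 min. UDP-N-acetylmuramyl-pentapeptide measured by HPLC-TOF MS on a phenyl column, 5–20% acetonitrile/0.1% formic acid gradient, positive ESI.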

[11] = test system: Enterococcus faecalis; assay: Antibacterial activity against vancomycin-resistant Enterococcus faecalis HM-201 infected in Caenorhabditis elegans AU37 assessed as reduction in bacterial burden at 20 ug/ml after 18 hrs by CFU-based […] analysis relative to control; assay type: functional
Method in brief: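 C. elegans AU37 adults infected on an E. faecalis HM-201 lawn for 2 h, washed in M9, 20–25 worms per well. Treated in triplicate with 20 μg/mL, with water as negative control. Worms washed, lysed with silicon carbide by vortexing, diluted serially and plated on TSA with 50 μg/mL gentamicin. CFU counted after 18 h at 37 °C and expressed as % reduction versus untreated worms.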

[12] = test system: Acinetobacter baumannii; assay: Antibacterial activity against Acinetobacter baumanii ATCC 19606 after 18 to 22 hrs in absence of colistin by broth microdilution method; assay type: functional; conditions: ATCC 19606 = CIP 70.34 = JCM 6841
Method in brief: (§4)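 Broth microdilution per CLSI guidelines. Gram-negatives grown in TSB. Each strain tested alone and again with colistin at ¼ × MIC to permeabilize the outer membrane. Plates incubated at 37 °C for 18–22 h. MIC read as the lowest concentration showing no visible growth.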

[13] = test system: Escherichia coli; assay: Antibacterial activity against Escherichia coli O157:H7 ATCC 35150 after 18 to 22 hrs in absence of colistin by broth microdilution method; assay type: functional
[14] = test system: Enterobacter cloacae; assay: Antibacterial activity against Enterobacter cloacae BAA-1154 after 18 to 22 hrs in absence of colistin by broth microdilution method; assay type: functional
[15] = test system: Klebsiella pneumoniae; assay: Antibacterial activity against Klebsiella pneumoniae BAA-1706 after 18 to 22 hrs in absence of colistin by broth microdilution method; assay type: functional
[16] = test system: Pseudomonas aeruginosa; assay: Antibacterial activity against Pseudomonas aeruginosa ATCC 15442 after 18 to 22 hrs in absence of colistin by broth microdilution method; assay type: functional
[17] = test system: Acinetobacter baumannii; assay: Antibacterial activity against Acinetobacter baumanii ATCC 19606 after 18 to 22 hrs in presence of 1/4 times MIC colistin by broth microdilution method; assay type: functional; conditions: ATCC 19606 = CIP 70.34 = JCM 6841; method in brief: as §4
[18] = test system: Escherichia coli; assay: Antibacterial activity against Escherichia coli O157:H7 ATCC 35150 after 18 to 22 hrs in presence of 1/4 times MIC colistin by broth microdilution method; assay type: functional
[19] = test system: Enterobacter cloacae; assay: Antibacterial activity against Enterobacter cloacae BAA-1154 after 18 to 22 hrs in presence of 1/4 times MIC colistin by broth microdilution method; assay type: functional; method in brief: as §4
[20] = test system: Klebsiella pneumoniae; assay: Antibacterial activity against Klebsiella pneumoniae BAA-1706 after 18 to 22 hrs in presence of 1/4 times MIC colistin by broth microdilution method; assay type: functional; method in brief: as §4
[21] = test system: Pseudomonas aeruginosa; assay: Antibacterial activity against Pseudomonas aeruginosa ATCC 15442 after 18 to 22 hrs in presence of 1/4 times MIC colistin by broth microdilution method; assay type: functional; method in brief: as §4

SMILES: CN[C@H](CC(C)C)C(=O)N[C@H]1C(=O)N[C@@H](CC(N)=O)C(=O)N[C@H]2C(=O)N[C@H]3C(=O)N[C@H](C(=O)N[C@H](C(=O)O)c4cc(O)cc(O)c4-c4cc3ccc4O)[C@H](O)c3ccc(c(Cl)c3)Oc3cc2cc(c3O[C@@H]2O[C@H](CO)[C@@H](O)[C@H](O)[C@H]2O[C@H]2C[C@](C)(N)[C@H](O)[C@H](C)O2)Oc2ccc(cc2Cl)[C@H]1O [VANCOMYCIN]
- MIC50 [1]: 1 µg/mL (≈ 0.69 µM)
- MIC50 [2]: > 64 µg/mL
- MIC50 [3]: 1 µg/mL (≈ 0.69 µM)
- MIC50 [4]: > 64 µg/mL
- MBC50 [5]: >64 µg/mL
- MBC50 [6]: >64 µg/mL
- Activity [7]: Active
- Activity [8]: Active
- Activity [9]: Active
- inhibition [10]: Active
- Activity [11]: inactive

SMILES: CC[C@H]1OC(=O)[C@H](C)[C@@H](O[C@H]2C[C@@](C)(OC)[C@@H](O)[C@H](C)O2)[C@H](C)[C@@H](O[C@@H]2O[C@H](C)C[C@H](N(C)C)[C@H]2O)[C@](C)(O)C[C@@H](C)C(=O)[C@H](C)[C@@H](O)[C@]1(C)O [ERYTHROMYCIN]
- MIC [12]: 8 µg/mL (≈ 10.9 µM)
- MIC [13]: 64 µg/mL (≈ 87.2 µM)
- MIC [14]: 128 µg/mL (≈ 174 µM)
- MIC [15]: 128 µg/mL (≈ 174 µM)
- MIC [16]: 128 µg/mL (≈ 174 µM)
- MIC [17]: 0.5 µg/mL
- MIC [18]: 1 µg/mL
- MIC [19]: 1 µg/mL
- MIC [20]: 0.5 µg/mL
- MIC [21]: 1 µg/mL

— ChEMBL document CHEMBL4028805, “Phenylthiazole Antibacterial Agents Targeting Cell Wall Synthesis Exhibit Potent Activity in Vitro and in Vivo against Vancomycin-Resistant Enterococci” (J Med Chem, 2017)
